Source: PubChem BioAssay (several laboratories)
Only some compounds are listed: those with a hit (about 3.7% of all), similar ones and a draw of the others.
KCC2 mod: KCC2 (human) Cl- transport modulation; KCC2 cells, thallium flux FluoZin-2 fluorescence; Q9H2X9; hit rate 2.2% among 190,000; AID 1456; B-score of Tl+ flux slope (higher = more flux/activation; lower = inhibition) at 10 µM;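 active = thallium flux slope and its plate-corrected score both differing from the plate sample mean at a set confidence after two filtering rounds, in either direction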;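 also: slope of fluorescence scaled to starting intensity during 10 to 20 s after thallium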
Target sequence (Q9H2X9 whole entry, looked up): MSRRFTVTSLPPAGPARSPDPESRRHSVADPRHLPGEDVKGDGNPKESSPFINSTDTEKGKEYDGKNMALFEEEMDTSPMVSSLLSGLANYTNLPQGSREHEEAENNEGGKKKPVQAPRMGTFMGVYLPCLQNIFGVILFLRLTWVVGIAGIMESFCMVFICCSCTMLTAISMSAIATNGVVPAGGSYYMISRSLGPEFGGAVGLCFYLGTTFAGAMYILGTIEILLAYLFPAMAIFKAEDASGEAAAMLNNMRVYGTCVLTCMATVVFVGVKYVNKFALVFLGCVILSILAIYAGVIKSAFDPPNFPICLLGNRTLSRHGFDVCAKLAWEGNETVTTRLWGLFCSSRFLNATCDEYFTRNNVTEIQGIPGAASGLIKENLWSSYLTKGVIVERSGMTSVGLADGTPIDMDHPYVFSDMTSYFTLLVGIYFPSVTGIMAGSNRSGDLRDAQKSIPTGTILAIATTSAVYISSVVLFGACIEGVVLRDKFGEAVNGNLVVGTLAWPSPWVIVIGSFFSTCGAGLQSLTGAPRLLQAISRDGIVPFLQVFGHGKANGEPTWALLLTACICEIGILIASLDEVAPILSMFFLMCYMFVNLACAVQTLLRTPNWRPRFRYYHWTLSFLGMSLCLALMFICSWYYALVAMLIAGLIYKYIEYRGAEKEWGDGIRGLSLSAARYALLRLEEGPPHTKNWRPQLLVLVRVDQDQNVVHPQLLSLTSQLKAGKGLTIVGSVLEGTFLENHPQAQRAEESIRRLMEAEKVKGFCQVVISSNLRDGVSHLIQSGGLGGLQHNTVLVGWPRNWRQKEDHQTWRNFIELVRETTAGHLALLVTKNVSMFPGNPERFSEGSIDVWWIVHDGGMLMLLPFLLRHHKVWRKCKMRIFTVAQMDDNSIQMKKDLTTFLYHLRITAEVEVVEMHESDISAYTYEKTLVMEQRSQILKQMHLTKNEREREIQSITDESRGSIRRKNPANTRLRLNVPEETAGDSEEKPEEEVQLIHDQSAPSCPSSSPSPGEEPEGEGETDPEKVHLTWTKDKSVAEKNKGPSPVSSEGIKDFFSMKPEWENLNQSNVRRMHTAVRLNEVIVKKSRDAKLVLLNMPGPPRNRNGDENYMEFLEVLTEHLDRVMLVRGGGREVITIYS
bCat nuc transl: alters nuclear translocation of beta-catenin in HeLa cells; immunofluorescence imaging; nuclear translocation activity, % at 5 µM; hit rate 0.3% among 190,000;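 active = nuclear translocation activity above 50% at 5 µM, with a well cell count of 50 or more; inconclusive = wells under 50 cells across six images, flagged as toxic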;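 also: per-cell ratio of nuclear to cytoplasmic median beta-catenin stain intensity; plate controls were DMSO negative control for no effect and GSK-3 inhibitor IX positive control for full effect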
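Test system: human HeLa cells, endogenous beta-catenin. Times: 24 h compound exposure, 37°C. Measured by: beta-catenin immunofluorescence imaging with DAPI.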
MT stabilize HCS: microtubule stabilizers in HeLa cells; HeLa tubulin immunostaining HCS, 24 h; share of cells brighter than vehicle mean+2SD; % tubulin-high responders, % at 10 µM; hit rate 0.83% among 200,000;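 active = plate Z-score above 3 for both tubulin-high and condensed-nucleus cell shares, with cell loss under 80%, at 10 µM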;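 also: anti alpha tubulin signal scored within the nucleus-defined area of each cell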
ROMK primary: modulates human ROMK potassium channel activity; P48048; Tet-inducible ROMK, thallium flux fluorescence; actives lie on both sides; B-score at 10 µM; hit rate 2% among 130,000;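 active = signal ratio slope over the read window, or its plate-corrected B-score, at least 3 SD from the plate mean, either direction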;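 also: B-score of the F/F0 ratio slope over 7 to 12 s after thallium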
Redox H2O2 prof: compounds producing H2O2 with reducing agent – biochemical, NIH compound library profiling, artefact control for MLSCN library redox annotation, primary screen; DTT-dependent redox cycling H2O2, phenol red/HRP absorbance; 100% = 100 µM peroxide control, 0% = buffer; activation, % at 10 µM; hit rate 0.03% among 200,000; AID 878;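 active = activation of at least 50% relative to the plate's high and low controls in the primary single-dose screen; inactive = activation below 50%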;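 also: compound incubated with DTT at 0.8 mM final as the reducing agent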
ROMK hit retest: confirmation of human ROMK potassium channel modulators. shares compounds with ROMK primary. normalized thallium flux (F/F0 slope) at 10 µM. hit rate 54% among 3,000. ROMK thallium flux, fluorescence ratio; stronger effect = lower value;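 active = Flux at 10 µM at least 3 SD below or above vehicle control mean in one or both replicates; inconclusive = no clear call, values can overlap the other calls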
* hit, by the source's call; i = inactive; ? = inconclusive; . = not tested or not shown.

SMILES | KCC2 mod | bCat nuc transl | MT stabilize HCS | ROMK primary | Redox H2O2 prof | ROMK hit retest
Cc1ccc(/C([O-])=C(/C(=S)NCc2ccc3c(c2)OCO3)[n+]2ccc(N(C)C)cc2)c(C)c1 | -0.574 | 0.1 | 2.6 | 0.431 | -2.1 | .
CCOc1cc(C(=O)Nc2ccc(N3CCOCC3)cc2)cc(Br)c1OC | -0.0811 | 2.2 | 3.1 | 3.82* | -0.6 | 0.0806
NC(=O)c1nsc(C(=O)N(c2cccc(F)c2)C(C(=O)NCC2CCCO2)c2cccs2)c1N (stereo not drawn) | 1.08 | 1.6 | 2.5 | -0.108 | -0.3 | .
COc1ccc(CCNC(=O)CCC(=O)Nc2nnc(C(C)C)s2)cc1OC | 0.809 | -0.7 | 3.3 | 0.962 | 0.1 | .
CC(C)(C)C(=O)Cn1c(=N)n(Cc2ccccc2Cl)c2ccccc21 | . | . | 0.8 | -2.34 | 0.2 | .
Cc1cc(C)c(NC(=O)Cn2cc3c(n2)CCCC3)c(C)c1 | 0.387 | -0.9 | 3.7 | . | -0.2 | .
Cc1cc(OCc2nnc(SC(C)C(=O)O)n2Cc2ccccc2)ccc1Cl (stereo not drawn) | -0.4 | 0.4 | 3.5 | 0.617 | 0.0 | .
O=C(c1cccc(Cl)c1)N1CCC(=O)N(C(COCc2ccccc2)Cc2ccccc2)CC1 (stereo not drawn) | -1.59 | . | 4.5 | -2.99 | 0.4 | .
CCOc1ccc2ncc(S(=O)(=O)c3ccc(C)cc3)c(N3CCC4(CC3)OCCO4)c2c1 | -2.74 | 1.4 | 4.1 | . | 0.6 | 0.0626*
Cn1cc([N+](=O)[O-])c(C(=O)NCc2ccccc2)n1 | 1.01 | -1.3 | . | . | . | .
Cn1c(SCC(=O)c2ccc3c(c2)NC(=O)CO3)nc2ccccc21 | -0.883 | 0.6 | 3.3 | -0.000233 | 0.2 | .
CCCNC(=O)NC(=O)CSc1ccc(C)cc1C | -0.352 | -2.1 | 1.5 | 0.212 | -0.1 | .
O=C(CNS(=O)(=O)c1ccc(Br)s1)NC1CCCc2ccccc21 (stereo not drawn) | -1.31 | -0.8 | 4.0 | -3.81* | 0.5 | 0.0668*
N=C(N)SCc1cn(-c2ccccc2)nc1-c1ccc(Br)cc1 | 0.422 | 32.2 | 71.5 | -2.13* | -2.0 | 0.0548*
O=[N+]([O-])c1ccc(Cl)c(/C=N/n2c(-c3ccncc3)n[nH]c2=S)c1 | -1.68 | -0.3 | . | . | . | .
Cc1ccc(S(=O)(=O)Nc2cc(C(F)(F)F)ccc2N2CCOCC2)c(C)c1 | 0.66 | -1.8 | 2.3 | 0.0207 | 0.1 | .
CC(C)[C@@H]1CC[C@@H](C)C[C@H]1OC(=O)C[n+]1cc(-c2ccc(Cl)cc2)n2c1CCCCC2 | -2.08 | 0.1 | . | . | . | 0.0352*
COc1ccc(NC2=NC(=S)N(c3ccc(C)cc3)C23CCCCC3)cc1 | . | . | 3.9 | . | -2.6 | .
CCCOc1cc(C)c(S(=O)(=O)NC2CC(C)(C)NC(C)(C)C2)cc1C | -0.113 | -3.9 | 3.0 | -4.41* | 0.4 | 0.0624*
COc1ccccc1C1CCN(c2cc(O)ccc2[N+](=O)[O-])CC1 | . | -4.1 | . | . | . | 0.0723
c1cnc(N2CCN(c3ncnc4c3oc3ccccc34)CC2)nc1 | . | -0.5 | . | . | . | .
CCc1ccc(/C=C2\Oc3c(ccc(O)c3CN3CCN(CCO)CC3)C2=O)cc1 | -0.953 | 0.6 | . | . | . | 0.049*
Cc1cc(C)c2[nH]c(=O)c(C(c3nnnn3C(C)(C)C)N(Cc3ccco3)CC3CCCO3)cc2c1 (stereo not drawn) | 0.00163 | 3.2 | 1.7 | -3.25* | 0.2 | 0.0578*
CCCCCC[N+](C)(C)CC/C=C1/c2ccccc2Sc2ccc(Cl)cc21 | 0.0403 | -0.7 | . | . | . | 0.0452*
CC1Cc2ccccc2N1S(=O)(=O)c1cccc(C(=O)N2CC(=O)Nc3ccccc32)c1 (stereo not drawn) | -0.582 | -1.5 | . | . | . | .
SMILES | KCC2 mod | bCat nuc transl | MT stabilize HCS | ROMK primary | Redox H2O2 prof | ROMK hit retest
COc1ccc(N=Cc2sc(O)c3ccccc23)cc1 | . | -0.9 | 1.9 | . | 0.7 | .
Cc1ccc(NCC(=O)Nc2c(C)n(C)n(-c3ccccc3)c2=O)cc1S(=O)(=O)N(C)C | 1.11 | -0.9 | . | . | . | .
COc1ccc(/C=C(\C#N)C(=O)N2CCOCC2)cc1Br | 0.364 | 1.7 | 3.3 | -3.7* | 2.2 | 0.0507*
C=CCc1ccccc1OCC(O)CN1CCN(c2ccc(C)cc2)CC1 (stereo not drawn) | -0.619 | -1.3 | 4.2 | -2.59* | -0.3 | 0.0557*
Cn1c(=O)c2c(SCC(=O)N3CCCc4ccccc43)nc(C3CC3)nc2n(C)c1=O | -1.13 | -0.7 | 4.5 | . | -1.0 | 0.071
O=C1NC(=S)S/C1=C\c1coc2ccc(O)cc2c1=O | -5.69 | 1.2 | . | . | . | 0.0319*
O=C(c1cccc2ccccc12)N1CCN(c2ccc([N+](=O)[O-])c(N3CCOCC3)c2)CC1 | -0.297 | -1.8 | 4.0 | . | 1.7 | 0.075
CC(=O)c1c(C)c2c(n1CCN(C)C)CCCC2 | . | . | 1.6 | 3.47* | 0.0 | 0.0777
O=C1CNC(=O)/C(=C/c2cccs2)N1 | . | -0.3 | 2.6 | -0.778 | -1.2 | .
COc1ccc(-n2ncc3c(NCc4ccco4)ncnc32)cc1 | . | -3.2 | 4.9 | 0.526 | 1.3 | .
COc1ccc(N=Cc2c(O)c3ccccc3n2C(C)=O)cc1 | i | -0.4 | . | . | . | 0.0335*
CN=C1S/C(=C\c2cn(CC(=O)OC)c3ccccc23)C(=O)N1C | . | -4.0 | 2.4 | 0.78* | -0.7 | 0.0762
CN(C)S(=O)(=O)c1cccc(C(=O)OCC(=O)NCc2ccc3c(c2)OCO3)c1 | 0.903 | -4.9 | 2.0 | 0.864 | -1.6 | .
Nc1ccc(N=Nc2ccccc2)c(N)n1 | -0.473 | . | 2.1 | . | 1.2 | .
COc1ccc(NC(=O)C2CCCN(S(=O)(=O)c3ccc4c(c3)oc(=O)n4C)C2)c(OC)c1 (stereo not drawn) | . | . | 2.7 | . | -1.3 | .
N#CC1=C(N)C(C#N)(C#N)[C@H](c2ccncc2)[C@H]2CC3(CC=C12)OCCO3 | -0.0115 | 3.1 | 1.1 | -3.83* | 1.0 | ?
CC(C)c1nc(SCC(=O)Nc2c[nH]c(=O)[nH]c2=O)c2cnn(-c3ccccc3)c2n1 | 1.04 | -1.5 | 2.4 | 0.416* | -1.4 | 0.0853
Clc1ccc(-c2csc(N/N=C/c3cccnc3)n2)c(Cl)c1 | 0.469 | 1.3 | 3.1 | 0.21 | 0.0 | .
CN(C(=O)Nc1ccc(Cl)cc1Cl)[C@H]1c2cc(Br)ccc2OC[C@H]1CO | -1.33 | 3.3 | 1.4 | . | 0.4 | .
CC1CCCN(c2nc3ccccc3nc2C(C#N)S(=O)(=O)c2cccs2)C1 (stereo not drawn) | -1.4 | -2.0 | 1.7 | -4.53* | 0.3 | 0.059*
CCCCN1C(=O)/C(=C2/Sc3ccccc3N2C)S/C1=N\c1ncn[nH]1 | 0.202 | 0.9 | 2.7 | -0.729 | -1.0 | .
Cc1noc(C)c1C(=O)N1CCC(C(=O)c2ccccc2)CC1 | 0.0592 | -0.5 | . | . | . | .
CCN1CCN(c2nc(Nc3ccc(NC(C)=O)cc3)nc(Nc3ccc(NC(C)=O)cc3)n2)CC1 | -0.144 | 1.3 | . | . | . | .
CCOC(=O)COn1c(=O)c(-c2cccs2)[n+]([O-])c2ccccc21 | 1.76 | -0.6 | 2.0 | -4.18* | 4.1 | 0.059*
Cc1ccc(NC(=O)CCc2ccc(S(=O)(=O)N3CCOCC3)cc2)c(C)c1 | -0.0894 | . | 2.0 | 3.23* | 0.1 | 0.0859
Cc1cc(C)c2c(c1)N[C@H](c1cccs1)[C@@H]1CCO[C@H]21 | 0.0358 | 1.4 | . | . | . | .
